Key:
[1] = biological target: T1, Retinal dehydrogenase 2 (Gallus gallus) (UniProt O93344); experiment: Inhibition of N-terminal His6-tagged recombinant chick RALDH2 expressed in Escherichia coli BL21(DE3) cells at 25 nM using RAL as substrate assessed as remaining activity preincubated for 20 mins followed by compound washout by ultrafiltration and subsequent addition of substrate and measured after 30 mins in presence of NADH by fluorescence assay (reference value: 100.0 +/- 11.57%)
T1 sequence (whole entry): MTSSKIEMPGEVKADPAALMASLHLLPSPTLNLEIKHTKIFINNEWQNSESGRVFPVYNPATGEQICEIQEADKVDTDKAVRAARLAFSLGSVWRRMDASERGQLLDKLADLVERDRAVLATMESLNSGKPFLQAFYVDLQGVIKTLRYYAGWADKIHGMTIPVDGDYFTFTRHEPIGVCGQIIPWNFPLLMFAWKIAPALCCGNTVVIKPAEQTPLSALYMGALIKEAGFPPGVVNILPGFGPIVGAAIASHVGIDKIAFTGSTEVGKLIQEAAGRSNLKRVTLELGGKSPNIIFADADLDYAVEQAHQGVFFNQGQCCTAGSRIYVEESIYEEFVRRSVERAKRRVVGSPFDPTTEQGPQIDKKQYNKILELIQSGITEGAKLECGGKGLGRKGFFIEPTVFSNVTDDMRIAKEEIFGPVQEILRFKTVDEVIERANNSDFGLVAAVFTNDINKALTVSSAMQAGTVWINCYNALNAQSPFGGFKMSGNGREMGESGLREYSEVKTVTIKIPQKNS
Summary of the method: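 Chick RALDH2 (91 nM) pre-incubated 20 min with 0–50 nM inhibitor. Unbound inhibitor removed by ultrafiltration before adding 250 μM retinaldehyde and 4 mM NAD+, 30 min at 37°C. NADH measured fluorimetrically. Activity expressed as % of vehicle. Triplicates; one-way ANOVA with Bonferroni test.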

[2] = biological target: T1, Retinal dehydrogenase 2 (Gallus gallus); experiment: (§1) Inhibition of N-terminal His6-tagged recombinant chick RALDH2 expressed in Escherichia coli BL21(DE3) cells at 250 nM using RAL as substrate assessed as remaining activity preincubated for 20 mins followed by all-trans-retinaldehyde and substrate addition measured after 30 mins in presence of NAD+ by fluorescence assay
Summary of the method: (§2)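 Chick RALDH2 (91 nM) pre-incubated with 250 nM inhibitor for 0–80 min at 37°C, alone or with 250 μM retinaldehyde or 250 μM NAD+. Reaction then started with the missing substrate and/or cofactor (250 μM retinaldehyde, 4 mM NAD), 30 min at 37°C. Fluorimetric NADH; % activity remaining. Triplicates.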

[3] = biological target: T1, Retinal dehydrogenase 2 (Gallus gallus); experiment: as §1, with “80” for “20”; summary of the method: as §2
HEK293 [4] = experiment: Cytotoxicity against doxycycline-inducible chicken RALDH2 expressing HEK293 cells by measuring DNA content after 24 hrs in presence of proteinase K by Pico-green dye-based fluorescence assay; format: functional, cell-based; settings: Homo sapiens, HEK293, 24 h
Summary of the method: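 Doxycycline-induced (Dox)RALDH2-eGFP HEK293 cells treated with compound in low-serum DMEM. Homogenate aliquots taken before ultracentrifugation were digested with proteinase K (0.05% w/v in 10 mM EDTA, 0.1 M sodium phosphate pH 6.5) at 60°C overnight. DNA measured by PicoGreen fluorescence. Toxicity curves span 0.01–50 μM over 24 h. Two experiments, n = 5 per concentration.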

HEK293 [5] = experiment: Cytotoxicity against doxycycline-inducible chicken RALDH2 expressing HEK293 cells by measuring ATP production after 24 hrs by CelTiter-Glo assay; format: cell-based; settings: Homo sapiens, HEK293, 24 h
Summary of the method: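 (Dox)RALDH2-eGFP HEK293 cells seeded at 10,000/well in DMEM + 10% FBS for 24 h, then switched to DMEM with 0.1% FBS containing 0–50 μM compound in DMSO (<0.5%) for 24 h at 37°C, 5% CO2. ATP read by luminescence and expressed as % of vehicle (0.5% DMSO) control. Two experiments, n = 5 per concentration.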

[6] = biological target: T1, Retinal dehydrogenase 2 (Gallus gallus); experiment: Inhibition of chick RALDH2 expressed in doxycycline-inducible HEK293 cells assessed as inhibition of ATRA synthesis at 2 uM after 24 hrs in presence of ATRA and NAD+; format: cell-based
Gallus gallus [7] = species on record: Gallus gallus; experiment: (§3) Inhibition of N-terminal His6-tagged recombinant chick RALDH3 expressed in Escherichia coli BL21(DE3) cells at 500 nM using RAL as substrate assessed as Km preincubated for 20 mins followed by substrate addition and measured after 30 mins in presence of NADH by fluorescence assay (reference value: 84.45 +/- 30.99 microM)
Gallus gallus [8] = species on record: Gallus gallus; experiment: as §3, with “Vmax” for “Km”, “107.3” for “84.45”, “15.97 pmol/microM/min)” for “30.99 microM)”
[9] = biological target: T1, Retinal dehydrogenase 2 (Gallus gallus); experiment: Inhibition of N-terminal His6-tagged recombinant chick RALDH2 expressed in Escherichia coli BL21(DE3) cells up to 500 nM using RAL as substrate assessed as rate of inactivation preincubated up to 40 mins followed by substrate addition and measured after 30 mins in presence of NADH by fluorescence assay
Summary of the method: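 Chick RALDH2 pre-incubated 10, 20 and 40 min with 0–500 nM inhibitor, then assayed with retinaldehyde/NAD+ by fluorimetric NADH. kobs taken from linear regression of log % activity remaining versus pre-incubation time. KI and kinact obtained by nonlinear regression of kobs versus inhibitor concentration.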

[10] = biological target: T1, Retinal dehydrogenase 2 (Gallus gallus); experiment: Inhibition of chick RALDH2 expressed in doxycycline-inducible HEK293 cells assessed as inhibition of ATRA synthesis at 0.5 uM after 24 hrs in presence of […]
[11] = biological target: T2, Aldehyde dehydrogenase, mitochondrial (Homo sapiens, UniProt P05091); experiment: Inhibition of N-terminal His6-tagged recombinant human mitochondrial ALDH2 using propionaldehyde as substrate preincubated for 20 mins to 1 hr followed by substrate addition and measured for 5 mins in presence of NADH by spectrophotometric assay
T2 sequence (P05091 whole entry): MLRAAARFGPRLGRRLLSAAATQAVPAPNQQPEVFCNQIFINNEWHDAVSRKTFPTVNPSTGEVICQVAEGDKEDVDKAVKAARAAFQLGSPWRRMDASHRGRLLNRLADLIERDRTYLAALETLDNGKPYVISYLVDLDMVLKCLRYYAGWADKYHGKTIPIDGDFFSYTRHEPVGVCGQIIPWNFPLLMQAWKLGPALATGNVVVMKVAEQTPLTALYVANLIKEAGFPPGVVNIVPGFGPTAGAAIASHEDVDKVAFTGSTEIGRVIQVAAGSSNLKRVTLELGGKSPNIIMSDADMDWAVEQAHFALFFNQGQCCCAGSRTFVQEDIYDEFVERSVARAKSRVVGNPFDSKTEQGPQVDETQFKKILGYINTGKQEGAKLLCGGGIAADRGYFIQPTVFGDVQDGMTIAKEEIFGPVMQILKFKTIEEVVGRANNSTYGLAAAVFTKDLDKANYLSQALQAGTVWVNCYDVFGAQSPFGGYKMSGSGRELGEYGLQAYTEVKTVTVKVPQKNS

Structure (SMILES): CC1=C(/C=C/C(C)=C/C=C/C(C)=C/C(=O)C(Cl)Cl)C(C)(C)CCC1
- Activity [1]: 33%
- Activity [2]: 27.8%
- Activity [3]: 16.5%
- IC50 (HEK293 [4]): 2.94 µM
- IC50 (HEK293 [5]): 3.09 µM
- inhibition [6]: 93%
- Km (Gallus gallus [7]): 26.9 µM
- Vmax (Gallus gallus [8]): 21.6 pmol/µM/min
- kobs [9]: 2.8e-05 to 0.012 min⁻¹
- inhibition [10]: 47%
- IC50 [11]: Not Active

Reference: ChEMBL document CHEMBL4261642, “Design, synthesis, and ex vivo evaluation of a selective inhibitor for retinaldehyde dehydrogenase enzymes” (Bioorg Med Chem, 2018)
